According to ChEMBL document CHEMBL1148024, “Novel inhibitors of fatty acid amide hydrolase” (Bioorg Med Chem Lett, 2007):
pIC50, pKi: −log10 of the molar value. Active and inactive are the calls of the source. No cut-off for these calls is given here.

Assays:
[1] = target: T1, Fatty-acid amide hydrolase 1 (Homo sapiens, UniProt O00519); assay: Inhibition of human FAAH expressed in H4 cells; format: cell-based
T1 sequence (O00519 whole entry): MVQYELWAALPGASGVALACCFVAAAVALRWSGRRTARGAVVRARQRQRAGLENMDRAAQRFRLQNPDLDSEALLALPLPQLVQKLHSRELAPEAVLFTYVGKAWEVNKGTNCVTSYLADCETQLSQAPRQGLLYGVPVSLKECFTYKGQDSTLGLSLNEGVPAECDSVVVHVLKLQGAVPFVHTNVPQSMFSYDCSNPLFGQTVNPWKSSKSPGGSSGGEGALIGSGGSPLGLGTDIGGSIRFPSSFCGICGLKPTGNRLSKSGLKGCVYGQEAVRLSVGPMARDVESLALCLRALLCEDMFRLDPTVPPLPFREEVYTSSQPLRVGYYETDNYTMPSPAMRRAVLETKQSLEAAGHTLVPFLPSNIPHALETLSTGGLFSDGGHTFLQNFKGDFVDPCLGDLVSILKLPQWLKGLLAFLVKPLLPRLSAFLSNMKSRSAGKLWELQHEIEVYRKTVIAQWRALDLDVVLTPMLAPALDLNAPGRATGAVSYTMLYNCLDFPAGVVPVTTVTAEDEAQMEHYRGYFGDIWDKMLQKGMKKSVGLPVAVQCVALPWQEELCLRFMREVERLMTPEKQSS
Method in brief: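 Enzyme source: crude membrane homogenates from H4 cells transfected with human FAAH. Activity measured by a modified Omeir et al. method. IC50 taken from a four-parameter logistic fit of dose–response curves.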

Rattus norvegicus [2] = assay: Antinociceptive effect in rat at 10 mg/kg, iv by thermal escape test; format: functional, organism-based; set-up: dose 10 mg/kg
Method in brief: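 Rats were dosed iv with test compound at 0.1, 1 and 10 mg/kg, 15 min before exogenous anandamide (1 mg/kg, iv). Antinociception was read in the Hargreaves thermal escape test from 3 to 30 min after anandamide.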

Cannabinoid receptor 1 = Cannabinoid receptor 1 (Homo sapiens, UniProt P21554); assay: Displacement of [3H]CP-55940 from CB1 receptor expressed in HEK cells; format: cell-based, HEK293
Chain of Cannabinoid receptor 1 (P21554 whole entry): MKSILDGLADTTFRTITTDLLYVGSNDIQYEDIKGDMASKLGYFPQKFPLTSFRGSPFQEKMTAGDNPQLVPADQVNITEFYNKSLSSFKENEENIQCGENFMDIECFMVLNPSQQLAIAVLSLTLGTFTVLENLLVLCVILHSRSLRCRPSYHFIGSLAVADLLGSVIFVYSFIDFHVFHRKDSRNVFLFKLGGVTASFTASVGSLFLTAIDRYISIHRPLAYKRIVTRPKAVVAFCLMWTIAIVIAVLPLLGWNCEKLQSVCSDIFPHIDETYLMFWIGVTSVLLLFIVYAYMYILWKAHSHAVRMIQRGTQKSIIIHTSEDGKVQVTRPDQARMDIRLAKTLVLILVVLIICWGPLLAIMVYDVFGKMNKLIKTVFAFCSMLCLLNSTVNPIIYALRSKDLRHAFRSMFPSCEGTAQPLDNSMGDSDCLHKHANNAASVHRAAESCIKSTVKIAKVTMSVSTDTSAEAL

Rattus norvegicus [3] = assay: Effect on neuropathic pain in rat chung model assessed as reversal of tactile allodynia at 20 mg/kg, iv; format: functional, organism-based; set-up: dose 20 mg/kg
Cannabinoid receptor 2 = Cannabinoid receptor 2 (Homo sapiens, UniProt P34972); assay: Displacement of [3H]CP-55940 from CB2 receptor expressed in CHO cells; format: cell-based
Chain of Cannabinoid receptor 2 (P34972 whole entry): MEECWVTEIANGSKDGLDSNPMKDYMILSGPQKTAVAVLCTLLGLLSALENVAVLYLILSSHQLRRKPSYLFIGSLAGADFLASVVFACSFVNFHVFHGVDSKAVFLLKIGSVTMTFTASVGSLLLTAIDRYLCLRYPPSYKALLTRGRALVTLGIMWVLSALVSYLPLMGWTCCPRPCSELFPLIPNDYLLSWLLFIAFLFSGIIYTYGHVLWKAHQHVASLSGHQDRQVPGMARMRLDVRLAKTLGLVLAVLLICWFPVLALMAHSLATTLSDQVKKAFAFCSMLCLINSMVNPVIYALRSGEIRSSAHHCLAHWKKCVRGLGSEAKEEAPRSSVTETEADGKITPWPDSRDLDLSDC

[4] = target: T2, Cytosolic phospholipase A2 (Homo sapiens, UniProt P47712); assay: Inhibition of cPLA2 activity
T2 sequence (P47712 whole entry): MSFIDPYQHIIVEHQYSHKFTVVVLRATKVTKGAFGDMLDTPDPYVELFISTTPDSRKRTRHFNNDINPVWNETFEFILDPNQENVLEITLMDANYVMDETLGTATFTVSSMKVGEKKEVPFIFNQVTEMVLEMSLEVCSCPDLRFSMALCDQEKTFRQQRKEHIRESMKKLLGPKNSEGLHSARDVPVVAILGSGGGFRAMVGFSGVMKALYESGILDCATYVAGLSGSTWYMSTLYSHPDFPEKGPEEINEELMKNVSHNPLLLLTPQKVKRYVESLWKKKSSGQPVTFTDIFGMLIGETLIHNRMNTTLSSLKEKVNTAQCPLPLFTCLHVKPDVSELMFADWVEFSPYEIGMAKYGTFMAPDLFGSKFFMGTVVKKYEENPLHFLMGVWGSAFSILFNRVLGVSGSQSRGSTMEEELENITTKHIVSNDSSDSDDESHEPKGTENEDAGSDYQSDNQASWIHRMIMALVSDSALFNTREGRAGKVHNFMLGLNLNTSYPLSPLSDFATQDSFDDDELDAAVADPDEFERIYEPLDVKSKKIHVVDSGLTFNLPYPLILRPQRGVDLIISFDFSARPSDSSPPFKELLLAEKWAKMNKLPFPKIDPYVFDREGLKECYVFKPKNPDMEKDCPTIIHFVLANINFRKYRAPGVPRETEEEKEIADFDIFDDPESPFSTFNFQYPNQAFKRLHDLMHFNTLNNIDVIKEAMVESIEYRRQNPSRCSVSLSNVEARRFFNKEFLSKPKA

Rattus norvegicus [5] = assay: Antinociceptive effect in rat persistent pain model assessed as suppression of formalin-induced paw flinches at 20 mg/kg, iv in presence of SR-141716A; format: functional, organism-based; set-up: dose 20 mg/kg
Method in brief: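 CB1 antagonist SR141716A was given ip at 3 or 10 mg/kg at -30 min. Test compound (20 mg/kg) followed iv via jugular catheter at -15 min, then subcutaneous paw formalin at 0 min. Paw-flinch frequency was scored in Phase I (acute) and Phase II (persistent). Groups were compared with vehicle by Dunnett's test.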

Rattus norvegicus [6] = assay: Antinociceptive effect in rat persistent pain model assessed as suppression of formalin-induced paw flinches at 20 mg/kg, iv relative to control; format: functional, organism-based; set-up: dose 20 mg/kg

Row | pIC50 [1] | Structure (SMILES) | also measured
1 | < 4.00 | CCCN(CCCCCCn1c(C)nc(-c2ccccc2)c1-c1ccccc1)C(=O)Oc1ccccc1F | –
2 | 5.00 | CCOC(=O)CC(CC)CCCCCn1c(C)nc(-c2ccccc2)c1-c1ccccc1 (centres undefined) | –
3 | < 4.00 | CCN(CCCCCCn1c(C)nc(-c2ccccc2)c1-c1ccccc1)C(=O)Oc1ccccc1F | –
4 | 6.01 | Cc1nc(-c2ccccc2)c(-c2ccccc2)n1CCCCCCC(=O)N(C)C | –
5 | 7.04 | CCOC(=O)CCCOc1cccc(-n2cnc(-c3ccccc3)c2-c2ccccc2)c1 | –
6 | 7.51 | CCc1nc(-c2ccccc2)c(-c2ccccc2)n1CCCCCCCC(=O)OC | –
7 | < 5.00 | CNC(=O)NCCCCCCn1c(C)nc(-c2ccccc2)c1-c1ccccc1 | –
8 | – | CCCCC/C=C\C/C=C\C/C=C\C/C=C\CCCC(=O)NCCO | Activity (Rattus norvegicus [2]): inactive
9 | 5.77 | CNC(=O)CCCCCCn1c(C)nc(-c2ccccc2)c1-c1ccccc1 | –
10 | < 5.00 | CCOC(=O)CCCCOc1ccc(-n2cnc(-c3ccccc3)c2-c2ccccc2)cc1 | –
11 | < 4.00 | CCOC(=O)CC(CCCCCn1c(C)nc(-c2ccccc2)c1-c1ccccc1)C(C)C (centres undefined) | –
12 | 5.00 | Cc1nc(-c2ccccc2)c(-c2ccccc2)n1CCCCCCNC(=O)Nc1ccccc1 | –
13 | 6.89 | CCOC(=O)CC(C)CCCCCn1c(C)nc(-c2ccccc2)c1-c1ccccc1 (centres undefined) | –
14 | 6.17 | COC(=O)COc1ccc(-n2cnc(-c3ccccc3)c2-c2ccccc2)cc1 | –
15 | 5.19 | COC(=O)COc1cccc(-n2cnc(-c3ccccc3)c2-c2ccccc2)c1 | –
16 | 7.19 | CCOC(=O)CCCOc1ccc(-n2cnc(-c3ccccc3)c2-c2ccccc2)cc1 | –
17 | 7.19 | CCOC(=O)CCCCCCn1c(C)nc(-c2ccc(F)cc2)c1-c1ccc(F)cc1 | –
18 | 7.49 | CCOC(=O)CCCCCn1c(CC)nc(-c2ccccc2)c1-c1ccccc1 | –

Row | Structure (SMILES) | pIC50 [1] | also measured
19 | Cc1nc(-c2ccc(F)cc2)c(-c2ccc(F)cc2)n1CCCCCCNC(=O)Oc1ccccc1F | 8.00 | –
20 | Cc1nc(-c2ccccc2)c(-c2ccccc2)n1CCCCCC(NC(=O)Oc1ccccc1F)c1ccccc1 (centres undefined) | 6.96 | –
21 | Cc1nc(-c2ccc(F)cc2)c(-c2ccc(F)cc2)n1CCCCCCNC(=O)Oc1c(F)cccc1F | 7.62 | –
22 | Cc1nc(-c2ccccc2)c(-c2ccccc2)n1CCCCCC(NC(=O)Oc1ccccc1F)C(C)C (centres undefined) | 6.60 | –
23 | CCOC(=O)CCCCCCn1c(CC)nc(-c2ccccc2)c1-c1ccccc1 | 7.96 | –
24 | Cc1nc(-c2ccccc2)c(-c2ccccc2)n1CCCCCCNC(=O)Oc1ccccc1F | 8.70 | pKi (Cannabinoid receptor 1): 4.64; Activity (Rattus norvegicus [3]): Active; pKi (Cannabinoid receptor 2): 4.55; pKi [4]: 4.82; Activity (Rattus norvegicus [5]): inactive; Activity (Rattus norvegicus [2]): inactive; Activity (Rattus norvegicus [6]): Active
25 | CCC(CCCCCn1c(C)nc(-c2ccccc2)c1-c1ccccc1)NC(=O)Oc1ccccc1F (centres undefined) | 7.52 | –
26 | Cc1nc(-c2ccccc2)c(-c2ccccc2)n1CCCCCC(C)NC(=O)Oc1ccccc1F (centres undefined) | 8.38 | –
27 | Cc1nc(-c2ccccc2)c(-c2ccccc2)n1CCCCCCNC(=O)Oc1ccccc1 | 8.28 | –
